Only some compounds are listed: those with a hit (about 3.7% of all), similar ones and a draw of the others.
SR-BI DiI inh – blocks mouse SR-BI lipid uptake from DiI-HDL. ldlA[mSR-BI] CHO cells, DiI-HDL uptake fluorescence, 3 h. hit rate 0.96% among 320,000. inhibition, % at 12.5 µM. Q61009. AID 488896;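 active means mean replicate inhibition of at least 70% and a set share of replicates each scoring 70 or more; inconclusive means meets just one of the two criteria; inactive means fails both criteria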
Target sequence (Q61009 whole entry, looked up): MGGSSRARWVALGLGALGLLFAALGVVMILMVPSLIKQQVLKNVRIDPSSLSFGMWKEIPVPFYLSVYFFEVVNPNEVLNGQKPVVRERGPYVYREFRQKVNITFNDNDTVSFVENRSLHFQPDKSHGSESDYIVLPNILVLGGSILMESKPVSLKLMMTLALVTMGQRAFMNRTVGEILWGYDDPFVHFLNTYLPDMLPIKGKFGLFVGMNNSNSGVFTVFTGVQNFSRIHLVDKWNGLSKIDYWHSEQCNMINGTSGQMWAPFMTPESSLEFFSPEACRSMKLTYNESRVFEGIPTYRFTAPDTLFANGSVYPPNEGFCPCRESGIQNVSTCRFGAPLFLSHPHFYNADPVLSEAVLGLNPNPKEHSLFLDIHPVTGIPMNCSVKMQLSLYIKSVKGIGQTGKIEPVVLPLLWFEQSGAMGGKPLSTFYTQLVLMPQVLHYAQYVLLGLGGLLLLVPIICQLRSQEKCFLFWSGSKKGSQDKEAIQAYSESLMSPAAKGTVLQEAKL
AHR act – human AHR activation | P35869 | AHR-responsive luciferase reporter cells, luminescence | activation, % at 5 µM | hit rate 2.5% among 320,000 | AID 2796; in the data active means activation above about 47%
JMJD2C inh – human JMJD2C demethylase inhibition | Q9H3R0 | GST-JMJD2C(1-420) H3K9me3 demethylation, DELFIA europium | inhibition, % at 2.35 µM | hit rate 0.069% among 330,000 | AID 2099;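 active means more than half of a compound's replicate wells show inhibition beyond 50%, single wells judged on their own value; inconclusive means some, but no more than half, of replicates pass 50% inhibition; inactive means no replicate passes 50% inhibition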;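 further: signal counts dimethyl H3K9 product captured on neutravidin plate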
SR-BI DiI-HDL act – SR-BI HDL lipid transfer activation | hit rate 0.096% among 320,000 | CHO ldlA[mSR-BI] cells, DiI-HDL uptake fluorescence, 3 h; 100 = double the neutral-control signal | activation, % at 12.5 µM;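 active means mean replicate activation of at least 60% and every replicate at or above 60%; inconclusive means mean or all-replicate condition met, but not both; inactive means mean below 60% and not all replicates reaching 60%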
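System: LDL receptor-deficient CHO ldlA cells overexpressing murine SR-BI | Timing: 3 h uptake period with compound, 37 °C | Medium: HEPES-buffered (25 mM, pH 7.4) F12 plus 0.5% BSA | Dosing: Single-point compound dose | Signal: Bottom-read fluorescence, 550/595 nm | Read-out: Retained DiI signal reflecting DiI-HDL uptake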
GAA850 FXN act – frataxin GAA850 promoter activation. HEK293 lucGAA850 FXN promoter luciferase reporter, 24 h; percent of 10 µM SAHA response. activation, % at 6 µM. hit rate 0.56% among 360,000. AID 540364;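 active means activation above the average of all compounds screened plus 3 SD, cutoff fixed separately per campaign, cut at about 7.5% in these data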
DiI quencher – DiI fluorescence quenching in cell-free counter-screen. shares compounds with SR-BI DiI inh. cell-free DiI-HDL fluorescence quenching, 30 min. AC50, µM (highest dose often 35 µM). hit rate 20% among 470. AID 540326;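 active means quenching, a falling signal, with AC50 below a set limit tied to the top valid dose, actives reach about 32 µM in these data; inconclusive means no clear call, values can overlap the other calls; inactive means rising signal, and the rest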
Hits are given with their value.

How did Cc1ccccc1NC(=O)NCC1CCN(c2ccc(S(=O)(=O)N3CCOCC3)cc2)CC1 do in these assays?
SR-BI DiI inh: 82.0; AHR act: inactive; JMJD2C inh: inactive; SR-BI DiI-HDL act: inactive; GAA850 FXN act: inactive; DiI quencher: inactive

What do the screens show for `N=c1c(S(=O)(=O)c2ccccc2)cc2c(=O)n3ccccc3nc2n1Cc1ccco1`?
SR-BI DiI inh: inactive; AHR act: inactive; JMJD2C inh: inactive; SR-BI DiI-HDL act: inactive; GAA850 FXN act: inactive

How did CC(=O)Nc1nc(-c2ccccc2)nc(-c2ccccc2OC(C)=O)n1 do in these assays?
SR-BI DiI inh: inconclusive; AHR act: 75.5; JMJD2C inh: inactive; SR-BI DiI-HDL act: inactive; GAA850 FXN act: inactive; DiI quencher: inactive

What do the screens show for `Cn1nc(C(C)(C)C)c(NC(=O)c2ccc(F)cc2)c1C(C)(C)C`?
AHR act: inactive; JMJD2C inh: inactive; GAA850 FXN act: inactive

How did CC(=O)N1CCc2c(sc(NC(=O)c3ccc([N+](=O)[O-])o3)c2C#N)C1 do in these assays?
SR-BI DiI inh: inactive; JMJD2C inh: inactive; SR-BI DiI-HDL act: inactive; GAA850 FXN act: inactive

Results for CCOc1ccccc1N(CC(=O)NCCc1ccc(OC)c(OC)c1)S(=O)(=O)c1ccccc1 ?
AHR act: inactive; JMJD2C inh: inactive; GAA850 FXN act: inactive

Results for COCCN(C(=O)COC(=O)c1ccccc1Nc1ccccc1)c1c(N)n(Cc2ccccc2)c(=O)[nH]c1=O ?
SR-BI DiI inh: 74.1; AHR act: inactive; JMJD2C inh: inactive; SR-BI DiI-HDL act: inactive; GAA850 FXN act: inactive; DiI quencher: inactive

Results for CC(C)C(=O)Nc1sc2c(c1-c1nc3ccccc3[nH]1)CCCC2 ?
SR-BI DiI inh: 101; AHR act: inactive; JMJD2C inh: inactive; SR-BI DiI-HDL act: inactive; GAA850 FXN act: inactive; DiI quencher: 21µM

What do the screens show for `CCOC(=O)c1c(Nc2nc(C)c(C(=O)NC)s2)sc(C)c1C`?
SR-BI DiI inh: 93.3; AHR act: inactive; JMJD2C inh: inactive; SR-BI DiI-HDL act: inactive; GAA850 FXN act: inactive; DiI quencher: inactive

How did CSc1nccc(-c2sc(SC)c(C#N)c2-c2ccccc2)n1 do in these assays?
SR-BI DiI inh: 84.2; AHR act: inactive; JMJD2C inh: inactive; SR-BI DiI-HDL act: inactive; GAA850 FXN act: inactive; DiI quencher: inactive

What do the screens show for `Cc1cc(NC(=O)CSCC(=O)Nc2ccc(C)c(C)c2)no1`?
SR-BI DiI inh: inactive; AHR act: inactive; JMJD2C inh: inactive; GAA850 FXN act: inactive

Results for CC(C)(C)N(Cc1ccccc1)C(=O)COC(=O)CN1C(=O)NC2(CCCC2)C1=O ?
SR-BI DiI inh: 75.6; AHR act: inactive; JMJD2C inh: inactive; SR-BI DiI-HDL act: inactive; GAA850 FXN act: inactive; DiI quencher: inactive

Results for O=C(Cc1cccs1)NCCSc1c(-c2ccc(Cl)cc2)[nH]c2ccccc12 ?
SR-BI DiI inh: inconclusive; AHR act: 51.3; JMJD2C inh: inactive; SR-BI DiI-HDL act: inactive; GAA850 FXN act: inactive; DiI quencher: inactive

What do the screens show for `COc1ccc(NC(=O)NCc2ccco2)c(OC)c1`?
SR-BI DiI inh: inactive; AHR act: inactive; JMJD2C inh: inactive; SR-BI DiI-HDL act: inactive; GAA850 FXN act: inactive

What do the screens show for `CCOC(=O)C1=C(C)C(c2ccccc2)NC(=S)N1` (stereo not given)?
SR-BI DiI inh: inactive; AHR act: inactive; JMJD2C inh: inactive; SR-BI DiI-HDL act: inactive; GAA850 FXN act: inactive

Results for CCOC(=O)c1cnc2c(-c3ccccc3)cnn2c1C ?
SR-BI DiI inh: inactive; AHR act: inactive; JMJD2C inh: inactive; SR-BI DiI-HDL act: inactive; GAA850 FXN act: inactive

Results for COc1ccc(-n2c(SCC(=O)NCC3CCCO3)nc3c([nH]c4ccccc43)c2=O)cc1 (stereo not given) ?
AHR act: inactive; JMJD2C inh: inactive; GAA850 FXN act: inactive

Results for Cc1ccc(NC(=O)CSc2nnc([C@H](C)NC(=O)OC(C)(C)C)o2)c(C)c1 ?
SR-BI DiI inh: 73.0; AHR act: inactive; JMJD2C inh: inactive; SR-BI DiI-HDL act: inactive; GAA850 FXN act: inactive; DiI quencher: inactive

Results for O=C(Nc1nc2ccccc2[nH]1)C1CCC1 ?
SR-BI DiI inh: inactive; AHR act: inactive; JMJD2C inh: inactive; SR-BI DiI-HDL act: inactive; GAA850 FXN act: inactive

Screening data: PubChem, several laboratories
